Source: ChEMBL document CHEMBL4715824, “Chemical Proteomic Characterization of a Covalent KRASG12C Inhibitor” (ACS Med Chem Lett, 2018)
Activity calls are given as the source filed them. The calls are words filed in the database; no cut-off is given here.

Columns and labels:
[1] = tested on: GTPase KRas (Homo sapiens), P01116 [G12C]; experiment: Covalent binding affinity to KRAS G12C mutant at Cys12 residue in human NCI-H358 cells assessed as reduction of log2 H/L ratio for tryptic peptide LVVVGACGVGK at 2 uM incubated for 4 hrs followed by cell lysis and subsequently labelled with light thiol probe N-((S)-18-iodo-11-isopropyl-10,13,17-trio …; type: cell-based
[2] = species: Homo sapiens; experiment: (§1) Covalent inhibition of GDP bound His-tagged KRAS G12C/C51L/C80L/C118S mutant (1 to 169 residues) (unknown origin) expressed in Escherichia coli assessed as enzyme-compound adduct formation at Cys12 residue by measuring ratio of Kinact/Ki measured up to 20 mins by mass spectrometry analysis; details: time min <=20
Method in brief: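 KRAS G12C was held fixed at 2 μM and incubated with varying compound concentrations. Fraction of covalent Cys12 adduct over time was measured by intact-protein LC-MS, and kinact/KI was calculated from these kinetic data.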

[3] = tested on: NCI-H2030; experiment: Antiproliferative activity against human NCI-H2030 cells harboring KRAS G12C mutant assessed as reduction in cell viability; type: functional, cell-based
[4] = target: T1, Synaptic vesicle membrane protein VAT-1 homolog (Homo sapiens, UniProt Q99536); experiment: (§2) Covalent binding affinity to VAT1 at Cys residue in human NCI-H358 cells assessed as reduction of log2 H/L ratio for tryptic peptide […] incubated for 4 hrs followed by cell lysis and subsequently labelled with light thiol probe N-((S)-18-iodo-11-isopropyl-10,13,17-trioxo-3,6-dioxa-9,12,16-triazaoctadecyl)-6-((4R,5S)-5-methyl-2-oxoimidazolidin-4-yl)hexanamide and heavy thiol probe 4 for 1 hr under dark conditions followed by tryptic digestion for overnight and measured by discovery ABPP based nano LC-MS/MS analysis
T1 sequence (Q99536 whole entry): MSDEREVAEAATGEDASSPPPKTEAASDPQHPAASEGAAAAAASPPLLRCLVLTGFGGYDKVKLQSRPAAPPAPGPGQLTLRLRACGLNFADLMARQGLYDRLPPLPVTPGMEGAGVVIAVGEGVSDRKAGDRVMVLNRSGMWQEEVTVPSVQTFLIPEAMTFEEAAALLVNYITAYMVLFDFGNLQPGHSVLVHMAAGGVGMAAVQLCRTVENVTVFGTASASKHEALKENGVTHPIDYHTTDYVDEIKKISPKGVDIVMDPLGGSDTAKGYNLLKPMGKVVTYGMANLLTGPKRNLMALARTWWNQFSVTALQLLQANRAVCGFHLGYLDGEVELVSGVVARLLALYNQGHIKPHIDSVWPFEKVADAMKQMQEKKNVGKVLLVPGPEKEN
Method in brief: (§3)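 H358 cells were treated 4 h with DMSO, 0.08, 0.4, 2 or 10 μM, each paired with DMSO control cells, in biological duplicate. After lysis and denaturation, treated lysate took heavy thiol probe and control lysate took light probe. Lysates were combined equally, and probe-labelled tryptic peptides were streptavidin-enriched. Peptides were run twice by 180 min data-dependent nano LC-MS/MS. Hits needed log2 H/L below −0.776 (3σ) plus a dose-dependent decrease.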

[5] = species: Homo sapiens; experiment: as §1, with “analysis relative to ARS-853” for “analysis”; details: time min <=20
[6] = tested on: NCI-H358; experiment: Antiproliferative activity against human NCI-H358 cells harboring KRAS G12C mutant assessed as reduction in cell viability; type: functional, cell-based
[7] = target: T2, Reticulon-4 (Homo sapiens, UniProt Q9NQC3); experiment: as §2, with “RTN4” for “VAT1”, “Cys1101” for “Cys”
T2 sequence (Q9NQC3 whole entry): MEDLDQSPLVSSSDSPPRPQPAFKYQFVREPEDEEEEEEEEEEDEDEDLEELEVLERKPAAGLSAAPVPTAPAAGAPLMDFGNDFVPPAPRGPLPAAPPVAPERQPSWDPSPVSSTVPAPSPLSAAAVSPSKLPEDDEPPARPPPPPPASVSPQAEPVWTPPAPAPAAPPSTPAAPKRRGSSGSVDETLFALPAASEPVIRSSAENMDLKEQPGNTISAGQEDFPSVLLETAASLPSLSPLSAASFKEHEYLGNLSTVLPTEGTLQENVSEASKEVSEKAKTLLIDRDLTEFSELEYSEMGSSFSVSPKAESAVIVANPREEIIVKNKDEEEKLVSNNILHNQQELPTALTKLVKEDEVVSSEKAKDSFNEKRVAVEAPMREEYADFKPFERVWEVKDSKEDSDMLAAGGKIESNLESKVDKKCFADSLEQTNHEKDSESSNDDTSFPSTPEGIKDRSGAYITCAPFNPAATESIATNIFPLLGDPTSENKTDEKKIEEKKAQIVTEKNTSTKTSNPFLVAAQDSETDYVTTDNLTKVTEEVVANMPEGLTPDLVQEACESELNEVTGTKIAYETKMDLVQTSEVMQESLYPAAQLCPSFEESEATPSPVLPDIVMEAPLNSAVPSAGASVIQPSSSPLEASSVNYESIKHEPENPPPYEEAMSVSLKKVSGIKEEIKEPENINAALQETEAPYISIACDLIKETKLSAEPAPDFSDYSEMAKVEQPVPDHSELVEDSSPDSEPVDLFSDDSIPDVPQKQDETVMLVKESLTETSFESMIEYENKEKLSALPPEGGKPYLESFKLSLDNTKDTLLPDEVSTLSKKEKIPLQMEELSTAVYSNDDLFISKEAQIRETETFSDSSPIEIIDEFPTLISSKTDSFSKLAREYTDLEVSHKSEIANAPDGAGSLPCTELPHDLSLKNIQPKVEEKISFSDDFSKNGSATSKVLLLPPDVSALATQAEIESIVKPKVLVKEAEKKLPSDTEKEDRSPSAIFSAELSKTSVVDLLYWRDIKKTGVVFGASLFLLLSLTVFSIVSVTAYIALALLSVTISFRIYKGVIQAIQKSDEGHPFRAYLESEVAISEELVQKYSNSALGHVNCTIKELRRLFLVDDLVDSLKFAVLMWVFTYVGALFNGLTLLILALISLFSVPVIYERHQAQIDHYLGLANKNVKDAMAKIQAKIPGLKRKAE
Method in brief: as §3

[8] = target: Fatty acid-binding protein 5 (Homo sapiens) (UniProt Q01469); experiment: (§4) Covalent binding affinity to FABP5 at Cys67 residue in human NCI-H358 cells assessed as log2 H/L ratio at 10 uM pretreated for 3 hrs followed by N-(((6S,7R)-7-(4-chloro-3-fluorophenyl)-1,4-oxazepan-6-yl)methyl)-2-hydroxyacetamide treatment for 3 hrs by competitive TMT click chemistry pull-down experiment based LC-MS/MS analysis; type: cell-based; details: time 6.0 hrs
Method in brief: (§5)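 H358 cells were pretreated with DMSO (n = 3) or 10 μM compound for 3 h, then 2 μM alkyne probe was added for another 3 h. Cells were lysed, clicked onto azide-agarose resin, digested, TMT-labelled and pooled. The pool was fractionated by high-pH HPLC and each fraction run twice by 60 min low-pH nano LC-MS/MS. Readout was log2 compound/DMSO normalized reporter intensity, with a least-squares means test and FDR adjustment.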

[9] = target: T3, Synaptic vesicle membrane protein VAT-1 homolog (Homo sapiens) (UniProt Q99536); experiment: as §4, with “VAT1” for “FABP5”, “Cys86” for “Cys67”; type: cell-based; details: time 6.0 hrs
T3 sequence (whole entry): T1 sequence (Q99536 whole entry)
Method in brief: as §5

[10] = target: T4, Heme oxygenase 2 (Homo sapiens) (UniProt P30519); experiment: as §4, with “HMOX2” for “FABP5”, “Cys282” for “Cys67”; type: cell-based; details: time 6.0 hrs
T4 sequence (whole entry): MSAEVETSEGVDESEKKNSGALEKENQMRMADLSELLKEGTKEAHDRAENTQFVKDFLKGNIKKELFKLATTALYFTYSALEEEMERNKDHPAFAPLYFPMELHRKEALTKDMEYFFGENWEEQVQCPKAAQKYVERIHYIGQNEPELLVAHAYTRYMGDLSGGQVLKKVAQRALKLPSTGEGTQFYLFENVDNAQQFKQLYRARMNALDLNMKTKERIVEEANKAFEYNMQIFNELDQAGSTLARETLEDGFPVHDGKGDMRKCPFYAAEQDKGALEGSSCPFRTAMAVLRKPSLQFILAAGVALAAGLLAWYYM
Method in brief: as §5

[11] = target: T5, Peroxiredoxin-like 2A (Homo sapiens) (UniProt Q9BRX8); experiment: Covalent binding affinity to FAM213A in human NCI-H358 cells incubated for 4 hrs followed by cell lysis and subsequently labelled with light thiol probe N-((S)-18-iodo-11-isopropyl-10,13,17-trioxo-3,6-dioxa-9,12,16-triazaoctadecyl)-6-((4R,5S)-5-methyl-2-oxoimidazolidin-4-yl)hexanamide and heavy thiol probe 4 for 1 hr under dark conditions followed by tryptic digestion for overnight and measured by discovery ABPP based nano LC-MS/MS analysis
T5 sequence (whole entry): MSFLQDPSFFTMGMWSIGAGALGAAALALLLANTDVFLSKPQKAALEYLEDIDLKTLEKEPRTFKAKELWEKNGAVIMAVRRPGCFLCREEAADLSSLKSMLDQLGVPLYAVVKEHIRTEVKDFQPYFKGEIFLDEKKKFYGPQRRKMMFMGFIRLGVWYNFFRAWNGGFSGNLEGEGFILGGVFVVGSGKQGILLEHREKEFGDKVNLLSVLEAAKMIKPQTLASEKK

[12] = target: T5, Peroxiredoxin-like 2A (Homo sapiens); experiment: as §4, with “FAM213A” for “FABP5 at Cys67 residue”; type: cell-based; details: time 6.0 hrs
Method in brief: as §5

Activity [1]: Active
Ratio [2]: 501 M⁻¹ s⁻¹
IC50 [3]: 160 nM
IC50 [4]: 4480 nM
fold change (FC) [5]: 6
IC50 [6]: 640 nM
IC50 [7]: 14600 nM
Ratio [8]: -1.3
Ratio [9]: -0.6
Ratio [10]: -0.3
Activity [11]: inactive
Ratio [12]: -1.7
SMILES: C=CC(=O)N1CCN(c2ncnc3c(F)c(-c4c(O)cccc4F)c(Cl)cc23)CC1
